Assay results from publication PMC4200025 (International Journal of Nanomedicine, 2014).

Columns and labels:
Format in all cases: in vivo
[1] = Two-compartment pharmacokinetic analysis of plasma data; settings: ND4 Swiss Webster, mouse, iv, 0.24 mg/kg, distribution half-life, mice, IV 0.24 mg/kg dye, two-compartment model
[2] = Organ dye content 24 hours after IV injection; settings: mice
Summary of the method: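 ND4 Swiss Webster mice (25–30 g, n=3 per group) were anaesthetised with IP pentobarbital (40 mg/kg). They received 0.24 mg/kg dye (conjugate dosed by dye content) via the tail vein. At 24 h, organs were dissected, minced, homogenised and extracted in DMSO for 4 h, then centrifuged at 9,000 rpm for 15 min. Supernatant fluorescence was read against a DMSO calibration curve (785 nm excitation) and normalised to organ mass.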

[3] = Plasma dye concentration after IV injection; settings: mice, 24 hours after IV injection

half-life [1]: ~3.06 min
organ dye content, kidneys [2]: at background level
organ dye content, lungs [2]: at background level
overall recovered percentage of injected dose (plasma plus organs) [3]: 2.6%
recovered percentage of injected dose in plasma [3]: 0.8%
Structure (SMILES): CC1(C)C(/C=C/C=C/C=C/C=C2\N(CCCCS(=O)(=O)O)c3ccc4ccccc4c3C2(C)C)=[N+](CCCCS(=O)(=O)[O-])c2ccc3ccccc3c21 [ICG, indocyanine green]
